# Assay results collected from several papers.
# Observed: enzyme activity
# Action: inhibitor
# IGF1R: Insulin-like growth factor 1 receptor (IGF1R, Homo sapiens, UniProt P08069)
# IGF1R phosphorylated: Insulin-like growth factor 1 receptor, phosphorylated (IGF1R, Homo sapiens, UniProt P08069)
target,assay,setting,remaining activity,SMILES
IGF1R,,10 µM,80%,Nc1nc(Nc2ccccc2)sc1C(=O)c1c(F)cccc1F
IGF1R,,0.1 µM,115%,Cc1[nH]c(/C=C2\C(=O)Nc3ccc(F)cc32)c(C)c1C(=O)N[C@H]1CCN(C(=O)N(C)C)C1
IGF1R phosphorylated,radiometric,1 µM,108%,Cc1cnc(NC2CCOCC2)nc1-n1cnc(C(=O)NC(CN)c2cc(F)cc(Cl)c2)c1 (stereo not shown)
IGF1R,,10 µM,90%,CCCOc1ccc(OC)c(F)c1C(=O)c1ccc(C(=O)N[C@@H]2CNC[C@H]2NC(=O)c2ccc3[nH]ncc3c2)cc1
IGF1R,radiometric,1 µM,81%,CC(C)(C)c1nc(-c2cccc(NS(=O)(=O)c3c(F)cccc3F)c2F)c(-c2ccnc(N)n2)s1
IGF1R phosphorylated,,1 µM,117%,COc1cc(Cl)c(C(=O)N[C@@H](CN[C@H]2CC[C@@H](N)CC2)Cc2ccc(C#N)cc2)cc1-c1ccc(CN[C@H](C)c2ccc(C)cc2)o1
IGF1R,,10 µM,102%,Cc1sc(C(=O)NC2COC2)cc1-n1cc(NC(=O)Nc2c(F)cccc2Cl)cn1
IGF1R,,0.1 µM,75%,CCN(CC)CCNC(=O)c1c(C)[nH]c(/C=C2\C(=O)Nc3ccc(F)cc32)c1C
IGF1R,,10 µM,80%,Nc1nc(NC2CCCCC2)sc1C(=O)c1ccccc1
IGF1R,radiometric,1 µM,100%,COc1cc(Nc2cnc(C#N)c(O[C@H](C)CN(C)C)n2)ncc1-c1cnn(C)c1
IGF1R phosphorylated,,10 µM,102%,CCN(CC)c1ccc(C2=NNC(=O)CC2C)cc1[N+](=O)[O-] (stereo not shown)
IGF1R,,10 µM,54%,Oc1cccc(-c2nc(N3CCOCC3)c3oc4ncccc4c3n2)c1
IGF1R,,1 µM,99.2%,CC(C)(O)[C@H]1CC[C@H](Nc2ccc3ncc(-c4cccc(C(F)(F)F)c4)n3n2)CC1
